Assay outcomes (PubChem)
Rpn11 inh: inhibitors of human proteasome Rpn11 | hit rate 0.59% among 360,000 | O00487 | human 26S proteasome, Ub4-pepOG fluorescence polarization; 20S core pre-blocked with epoxomicin | inhibition, % at 20 µM;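 active = inhibition at 20 µM, scaled to each plate's controls, above about 33%, limit read from the data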
HNF4A DNA FP: change in binding of human HNF4 alpha to DNA; HNF4a-FITC DNA binding, fluorescence polarization, 1 h; activity change, % at 10 µM; hit rate 0.3% among 360,000; in the data active = activity change above about 30%, passing the limit was not always enough
TPT1 inh: inhibitors of Candida albicans tRNA 2'-phosphotransferase TPT1; recombinant caTPT1, FP RNA substrate dephosphorylation; AID 1962; hit rate 0.81% among 300,000; inhibition, % at 5 µM;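 active = inhibition above the mean of all tested compounds plus 3 SD, set per screening campaign, cut at about 24% in these data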;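 also: plate controls were DMSO alone for no effect and ferristatin control at 100 nM for full effect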
SENP1 FRET inh: SENP1 (human) catalytic domain inhibition. Q9P0U3. recombinant SENP1 catalytic domain, CyPet-SUMO1-YPet FRET cleavage. inhibition, % at 10 µM. hit rate 0.21% among 360,000. AID 624204;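 active = inhibition at least 30% at 10 µM, raw YFP signal under a set limit, fluorescence ratio 0.5 to 1.5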;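 also: 0% = enzyme with DMSO and 100% = no enzyme wells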
Target sequence (Q9P0U3 419-644 limits assumed): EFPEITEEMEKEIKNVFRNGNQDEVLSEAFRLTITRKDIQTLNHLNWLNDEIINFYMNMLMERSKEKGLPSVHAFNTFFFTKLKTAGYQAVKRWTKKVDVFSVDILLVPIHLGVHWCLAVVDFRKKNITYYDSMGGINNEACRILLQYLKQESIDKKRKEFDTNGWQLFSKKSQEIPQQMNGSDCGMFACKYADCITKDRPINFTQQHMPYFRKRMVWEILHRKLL
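Controls: no-enzyme wells low, DMSO-plus-enzyme wells high control. Test system: human recombinant His6-tagged SENP1 catalytic domain enzyme. Reagent: SFCypet-SUMO1-SFYpet FRET protein substrate, 25 nM final. Doses: one dose per compound, 10 µM, 0.5% DMSO. Detection: FRET, CFP and YFP emission. Timing: 50 min reaction at room temperature.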
CSN deneddyl inh: blocks human CSN-mediated cullin deneddylation. Q92905. Purified CSN, SCF-Nedd8-OG deneddylation, fluorescence polarization. inhibition, % at 12.5 µM. hit rate 0.38% among 360,000;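 active = pattern-corrected inhibition above about 35%, with an unprinted fluorescence ratio check between 0.5 and 1.5, limit read from the data, passing the limit was not always enough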;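 also: 0% = enzyme with substrate and 100% = substrate without enzyme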
Target sequence (Q92905 whole entry, looked up, one chain of several): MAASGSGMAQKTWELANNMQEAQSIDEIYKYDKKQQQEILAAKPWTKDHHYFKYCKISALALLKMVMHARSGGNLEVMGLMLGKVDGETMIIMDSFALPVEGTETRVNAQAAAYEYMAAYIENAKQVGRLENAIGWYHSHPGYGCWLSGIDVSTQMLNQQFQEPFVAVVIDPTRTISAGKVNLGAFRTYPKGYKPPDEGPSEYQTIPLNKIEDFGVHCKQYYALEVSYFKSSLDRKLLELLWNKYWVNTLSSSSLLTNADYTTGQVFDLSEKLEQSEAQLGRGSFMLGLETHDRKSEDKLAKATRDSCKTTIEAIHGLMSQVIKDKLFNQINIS
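Material: human Csn5 produced in HEK293T cells; Input: enzyme 0.24 nM; Reagent: SCFSkp2-Nedd8OG substrate at 10 nM final; Dosing: 12.5 µM compound; Incubation: 90 min reaction at room temperature; Detection: fluorescence polarization of the substrate; Evaluation: % inhibition of substrate cleavage by Csn5; Control set: substrate-only high control, full reaction low control.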
caTPT1 confirm: TPT1 (C. albicans) inhibition, confirmation; shares compounds with TPT1 inh; recombinant caTPT1, fluorescence polarization, RNase T1 coupled; inhibition, % at 5 µM; hit rate 74% among 2,400;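 active = inhibition above the primary screen limit, the mean inhibition of all tested compounds plus 3 SD, cut at about 25% in these data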
RNase T1 counter: RNase T1 inhibition in TPT1 counter-screen; shares compounds with TPT1 inh; RNase T1 cleavage, fluorescence polarization, 1536-well; inhibition, % at 5 µM; hit rate 83% among 2,400; AID 2153;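 active = inhibition above the solvent-only control well mean plus 3 SD, limit set per screening run, cut at about 23% in these data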;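 also: plate controls were DMSO wells with enzyme for no effect and wells without RNase T1 for full effect; inhibitors block cleavage so intact labeled substrate keeps polarization high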
Target sequence (P00651 whole entry, looked up): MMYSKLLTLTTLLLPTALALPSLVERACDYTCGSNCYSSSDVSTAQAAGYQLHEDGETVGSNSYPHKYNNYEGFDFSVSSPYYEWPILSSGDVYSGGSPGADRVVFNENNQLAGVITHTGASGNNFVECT
* marks the source's active call; other numbers are inactive results; . = no result given. This is a sample that favours compounds with a hit; in the whole collection about 1.6% have one here.

SMILES	Rpn11 inh	HNF4A DNA FP	TPT1 inh	SENP1 FRET inh	CSN deneddyl inh	caTPT1 confirm	RNase T1 counter
Cc1cc(Oc2ccc(N)cn2)cc(C)c1Cl	3.0	2.9	9.5	1.1	8.5	.	.
CCN(CC)S(=O)(=O)c1cccc(NC(=O)COc2ccc(C#N)cc2OC)c1	-1.8	2.7	1.1	0.7	4.1	.	.
CCCN1C(=O)/C(=C/C=C2\N(CC)c3ccccc3C2(C)C)SC1=S	.	-51.7	177.8*	77.6	-30.9	138.4*	125.2*
C=CCN(c1ccccc1)S(=O)(=O)c1cccc(C(=O)NCC2CCCO2)c1 (centres undefined)	-13.9	-4.0	1.3	2.1	1.8	.	.
CCOC(=O)c1sc2nc(C)n(N)c(=O)c2c1C	-0.5	3.3	-0.8	1.9	0.1	.	.
CCOC(=O)/C(=C\C=C1/Sc2ccccc2N1CC)C(C)=O	.	180.3	186.5*	-26.2	77.3	196.0*	175.7*
O=C1/C(=C/c2c[nH]c3ccccc23)CCC/C1=C\c1c[nH]c2ccccc12	.	105.4	50.7*	-28.1	26.2	147.4*	136.7*
COc1ccc(-n2nnnc2SCC(=O)c2cc3ccccc3o2)cc1	20.2	3.2	32.1*	7.0	4.0	25.5*	34.9*
CCOC(=O)c1ccc2c(c1)nc(SCC(=O)c1cc3ccccc3o1)n2CC	21.9	3.8	33.1*	-12.1	2.7	14.6	24.3*
CCCCc1cc(=O)oc2cc(C)cc(OC(C)C(=O)NCc3cccnc3)c12 (centres undefined)	-12.6	5.1	-5.3	0.9	1.5	.	.
Nc1c(C=C2C=CC(=O)C=C2)c(=O)nc2sc(CC(=O)N3CCCCC3)nn12	10.9	-3.9	-2.2	-137.1	0.3	.	.
Cc1c(-n2cc(C(=O)c3cc(Br)ccc3O)cc(C#N)c2=O)c(=O)n(-c2ccccc2)n1C	38.9	17.2	36.5*	18.9	15.3	24.3*	32.3*
CCc1ccc(/C=C2\Oc3c(ccc(O)c3CN3CCN(C)CC3)C2=O)cc1	16.6	11.3	26.0*	-36.5	4.0	27.5*	37.6*
COc1ccc(-n2c(C)cc(/C=C3\SC(=S)N(Cc4ccco4)C3=O)c2C)cc1	.	54.3*	122.3*	-26.5	29.6	121.8*	123.0*
CCOC(=O)C(C)Sc1nc(-c2ccco2)cc(C(F)(F)F)c1C#N (centres undefined)	27.5	9.5	25.9*	-18.8	3.4	14.3	19.9
COc1ccc(-c2nn(-c3ccccc3)cc2/C=C2/SC(=S)N(Cc3ccco3)C2=O)c(C)c1	8.3	4.8	-1.5	-25.7	3.7	.	.
COc1cc(/C=C(\CC(=O)O)c2nc3ccccc3s2)ccc1OCC(=O)Nc1ccccc1F	4.3	-1.7	.	-29.2	-1.9	.	.
CCOC(=O)c1cnc2c(C)cc(C)cc2c1NCCCN1CCOCC1	1.2	1.9	.	1.5	-0.3	.	.
CC(C)CC1=NN(C(=O)c2ccco2)C(O)(C(F)(F)F)C1 (centres undefined)	4.0	-23.1	-4.0	0.9	1.1	.	.
COc1cccc(CNC(=O)Cn2ccc3cc(S(=O)(=O)N4CCCCCC4)ccc32)c1	-6.7	-2.2	-2.8	1.7	1.0	.	.
COc1cc(OC)c(C(=O)Nc2cccc3ccccc23)cc1OC	5.9	1.1	3.6	4.5	9.5	.	.
CCOc1ccccc1C1C(C#N)=C(N)SC(N)=C1C#N	.	104.1	82.5*	-18.4	41.6	56.0*	67.3*
Cc1ccc2cc(C=C(C#N)C#N)c(N3CCCCC3)nc2c1	23.4	-3.0	3.0	-1.1	9.4	.	.
CN(C)c1ccc(C2C=C(c3ccc(Cl)cc3OC(F)F)Nc3ncnn32)cc1 (centres undefined)	.	34.3	49.5*	-23.8	23.6	43.0*	55.6*
CCN(CC)c1ccc(C(=O)O)cc1	-5.5	-2.0	4.1	1.8	0.0	.	.
SMILES	Rpn11 inh	HNF4A DNA FP	TPT1 inh	SENP1 FRET inh	CSN deneddyl inh	caTPT1 confirm	RNase T1 counter
CCCCCC(O)CCC(=O)NNC1=CC(=O)CC(C)(C)C1 (centres undefined)	-3.9	4.0	68.9*	1.4	-9.2	8.6	11.2
CC(C)NC(=O)Nc1nnc([C@@H]2C[C@H](O)[C@@H](CO)O2)s1	-0.2	2.0	.	1.7	-5.4	.	.
COc1cc(/C=C2\CC/C(=C\c3ccc(OCCO)c(OC)c3)C2=O)ccc1OCCO	.	12.1	107.0*	-21.2	33.5	114.1*	113.5*
CCN(CC)CCCN=Cc1c(O)n(-c2c(C)cccc2C)c(=O)c2ccccc12	0.8	4.2	-3.8	-5.0	-1.9	.	.
CN(C)c1ccc(/C=C(\C#N)C(=O)c2ccccc2)cc1	.	77.0*	158.3*	-21.3	76.9	162.4*	149.6*
COc1ccccc1NC(=O)C(=O)N/N=C(\C)CC(=O)Nc1ccccc1C(F)(F)F	1.0	-2.8	-2.3	-9.6	-0.4	.	.
CCN(CC)S(=O)(=O)c1ccc(C)c(C)c1	-3.7	3.9	-2.6	0.7	4.5	.	.
CCOC(=O)/C(=C/C=C1\Sc2ccccc2N1CC)C(C)=O	.	176.0	174.4*	-26.3	133.4	188.9*	170.3*
N#C/C(=C/c1ccncc1)c1nc2ccccc2s1	.	6.2	30.2*	-5.2	13.2	14.3	20.7
CCOC(=O)c1sc(NCc2ccco2)c(-c2nc3ccccc3s2)c1N	27.3	14.2	25.8*	-23.9	13.1	27.7*	39.3*
CC1=NN(c2ccccc2)C(=O)/C1=C/C=C/C=C/N(C)C	.	190.4	124.3*	32.8*	104.4	93.6*	102.0*
NC(=O)c1cc[n+](CC2=C(C(=O)O)N3C(=O)[C@@H](NC(=O)C(c4ccccc4)S(=O)(=O)[O-])[C@H]3SC2)cc1 (some centres undefined)	38.4	-78.3	40.6*	8.5	17.0	38.6*	8.6
NC(=S)NNc1ccnc2cc(Cl)ccc12	-0.1	1.2	4.9	-5.3	8.0	.	.
CCOC(=O)/C(C#N)=C\C=C1C=CN(C)C=C1	.	164.0	158.1*	-17.2	123.3	173.5*	167.5*
O=C1CSc2ccc(C(=O)N3CCCCC3)cc2N1	0.7	2.4	.	3.3	1.5	.	.
COc1ccc2nc(N3C(=O)CNC3=S)sc2c1	9.0	3.1	3.5	-1.9	4.3	.	.
O=C(O)c1cccc(Cn2c(Cl)c(/C=N/Nc3ccccc3)sc2=O)c1	34.6	12.0	48.0*	-9.2	11.4	65.2*	78.6*
CC1CCN(c2nc3ccc(C(=O)N4CCN(Cc5ccc6c(c5)OCO6)CC4)cc3s2)CC1	6.0	-2.9	-4.1	-1.2	0.8	.	.
CCN(CC)c1ccc(/C=C2\C(=O)c3ccc(C(=O)O)cc3C2=O)cc1	.	84.0*	142.5*	69.8	110.5	121.5*	115.7*
CN(C)c1ccc(/C=C(\Cl)c2nc3ccccc3s2)cc1	.	46.1*	72.6*	-24.1	22.7	84.1*	90.5*
CCOC(=O)c1cc2nc(Nc3ccc(OC)cc3)sc2s1	32.4	18.0	39.3*	-50.2	5.3	27.2*	39.5*
